Experimental data published in ChEMBL document CHEMBL1147889, “Synthesis of 6- and 9-alkylaminomethyl furoflavones as gastroprotective agents” (2007).

How the values were obtained:
Format in all cases: functional, Stomach
Rattus norvegicus [1] = assay: Gastroprotective activity against ethanol-induced gastric ulcer in fasted rat accessed as gastric ulcer index at 20 mg/kg, ip; settings: route intraperitoneal
Outline: (§1)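 Rats housed singly, fasted 36 h; test drug given, then 1 h later ulcer induced by oral 1 ml 70% ethanol in distilled water. Killed by cervical dislocation 1 h after ethanol; stomach opened along greater curvature, saline-rinsed, pinned flat. Ulcers counted; each lesion length measured by Vernier caliper, summed as ulcer index. Mean, SD, SE; one-way ANOVA then LSD pairwise test.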

Rattus norvegicus [2] = assay: Gastroprotective activity against ethanol-induced gastric ulcer in fasted rat accessed as number of ulcer at 20 mg/kg, ip; settings: route intraperitoneal; outline: as §1
Rattus norvegicus [3] = species on record: Rattus norvegicus; assay: Preventive index against ethnol-induced gastric ulcer rat in treated group to control group
Outline: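 Preventive index = percentage inhibition of gastric mucosal damage: PI = 100 − (ulcer index of treated group / ulcer index of control group × 100). Ulcer index is the summed caliper-measured lesion lengths, taken 1 h after oral 1 ml 70% ethanol in 36 h fasted rats dosed 1 h before ethanol. Compared by one-way ANOVA.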

| Structure (SMILES) | Activity (Rattus norvegicus [1]) | Activity (Rattus norvegicus [2]) | Preventive_index (Rattus norvegicus [3]) |
| --- | --- | --- | --- |
| COc1c2ccoc2cc2oc(-c3ccc(Cl)cc3)cc(=O)c12 | 33.2 mm | 25.5 | 34.5 |
| COc1c2occc2c(OC)c2c(=O)c(CN3CCN(C)CC3)c(-c3cccnc3)oc12 | 28.2 mm | 18.8 | 44.4 |
| COc1c2ccoc2cc2oc(-c3ccccc3)c(CN3CCOCC3)c(=O)c12 | 29.6 mm | 21.8 | 41.6 |
| COc1ccc(-c2cc(=O)c3c(OC)c4ccoc4cc3o2)cc1 | 24 mm | 19.7 | 52.6 |
| O=c1cc(-c2ccccc2)oc2cc3occc3c(O)c12 | 38.3 mm | 25.5 | 24.3 |
| COc1c2ccoc2c(CN2CCOCC2)c2oc(-c3cccnc3)cc(=O)c12 | 40.8 mm | 25 | 19.5 |
| COc1c2ccoc2c(CN2CCN(C)CC2)c2oc(-c3cccnc3)cc(=O)c12 | 29.7 mm | 23.7 | 41.5 |
| O=c1cc(-c2ccc(Cl)cc2)oc2cc3occc3c(O)c12 | 33.5 mm | 22.2 | 33.9 |
| O=c1cc(-c2ccc(Cl)cc2)oc2c(CN3CCOCC3)c3occc3c(O)c12 | 42.5 mm | 28.5 | 16.1 |
| COc1c2ccoc2cc2oc(-c3cccnc3)c(CN(C)C)c(=O)c12 | 31 mm | 21.2 | 38.8 |
| COc1c2ccoc2c(CN2CCOCC2)c2oc(-c3ccccc3)cc(=O)c12 | 39.8 mm | 27.8 | 21.4 |
| COc1c2ccoc2c(CN2CCOCC2)c2oc(-c3ccc(Cl)cc3)cc(=O)c12 | 37.2 mm | 26 | 26.6 |
| O=c1cc(-c2ccccc2)oc2c(CN3CCOCC3)c3occc3c(O)c12 | 37.5 mm | 26.5 | 26 |
| COc1c2ccoc2cc2oc(-c3ccccc3)cc(=O)c12 [PINNATIN] | 34.8 mm | 23.7 | 31.3 |
